Test results published in ChEMBL document CHEMBL4382197, “Discovery of QCA570 as an Exceptionally Potent and Efficacious Proteolysis Targeting Chimera (PROTAC) Degrader of the Bromodomain and Extra-Terminal (BET) Proteins Capable of Inducing Complete and Durable Tumor Regression” (J Med Chem, 2018).
The source made the active and inactive calls. No cut-off for these calls is given here.

Tests used:
[1] = Drug uptake in lungs of SCID mouse xenografted with human RS4:11 cells at 5 mg/kg, iv measured at 6 hrs by LC-MS/MS analysis; assay type: ADME, organism-based, Lung; conditions: in vivo, BLD = below limit of detection
Procedure, shortened: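 Female SCID mice with RS4;11 tumors received a single 5 mg/kg intravenous dose in 20% PCP/80% PBS. Plasma (heparin) and tissues were taken at 1, 3 and 6 h, one mouse per time point in duplicate. Plasma was precipitated with acetonitrile containing internal standard. Tissues were homogenized 5:1 in 20% acetonitrile. Quantified by LC-MS/MS against spiked plasma standards (2–2000 ng/mL); values in ng/ml or ng/g.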

RS4-11 = experiment: Induction apoptosis in human RS4:11 cells assessed as caspase-3 activation at 0.3 nM after 24 hrs by Western blot analysis; assay type: functional, cell-based
Procedure, shortened: (§1)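 Cells (1.5–2×10^6/well) were treated for 24 h, washed in cold PBS and lysed in RIPA with protease inhibitors. 20 µg lysate was run on 4–20% or 4–12% gels and transferred to PVDF. Blots were probed for cleaved PARP and cleaved caspase 3, with GAPDH as loading control. Detection by ECL.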

[2] = target: Protein cereblon/Bromodomain-containing protein 3/Cullin-4A (Homo sapiens) (UniProt Q15059+Q96SW2+Q13619); experiment: Protac activity at cereblon/cullin 4A/BRD3 in human RS4:11 cells assessed as BRD3 degradation at 0.5 nM after 3 hrs in presence of neddylation inhibitor MLN4924 by Western blot analysis; assay type: cell-based
Protein cereblon/Bromodomain-containing protein 3/Cullin-4A (Homo sapiens), sequence (Q13619 whole entry, looked up): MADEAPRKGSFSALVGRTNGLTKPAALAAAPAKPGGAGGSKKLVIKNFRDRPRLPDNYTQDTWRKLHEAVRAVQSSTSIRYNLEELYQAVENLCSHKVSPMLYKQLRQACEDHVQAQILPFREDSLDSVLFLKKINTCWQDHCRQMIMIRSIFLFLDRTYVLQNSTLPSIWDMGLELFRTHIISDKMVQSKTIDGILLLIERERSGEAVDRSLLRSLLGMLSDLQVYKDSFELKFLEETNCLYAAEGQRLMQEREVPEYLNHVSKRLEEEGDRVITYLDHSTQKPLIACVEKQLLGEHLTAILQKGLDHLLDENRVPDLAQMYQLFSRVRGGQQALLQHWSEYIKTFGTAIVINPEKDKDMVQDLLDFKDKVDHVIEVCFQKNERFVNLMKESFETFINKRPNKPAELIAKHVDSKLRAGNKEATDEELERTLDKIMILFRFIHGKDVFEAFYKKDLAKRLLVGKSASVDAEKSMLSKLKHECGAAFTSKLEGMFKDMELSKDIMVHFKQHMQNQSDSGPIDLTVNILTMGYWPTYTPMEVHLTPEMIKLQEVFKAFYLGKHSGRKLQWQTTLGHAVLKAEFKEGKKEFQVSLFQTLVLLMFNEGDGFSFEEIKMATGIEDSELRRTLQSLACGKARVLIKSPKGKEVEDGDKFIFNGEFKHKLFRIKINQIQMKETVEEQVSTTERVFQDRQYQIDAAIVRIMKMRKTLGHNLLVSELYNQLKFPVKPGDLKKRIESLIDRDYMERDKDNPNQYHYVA
Protein cereblon/Bromodomain-containing protein 3/Cullin-4A (Homo sapiens), sequence (Q15059 whole entry, looked up): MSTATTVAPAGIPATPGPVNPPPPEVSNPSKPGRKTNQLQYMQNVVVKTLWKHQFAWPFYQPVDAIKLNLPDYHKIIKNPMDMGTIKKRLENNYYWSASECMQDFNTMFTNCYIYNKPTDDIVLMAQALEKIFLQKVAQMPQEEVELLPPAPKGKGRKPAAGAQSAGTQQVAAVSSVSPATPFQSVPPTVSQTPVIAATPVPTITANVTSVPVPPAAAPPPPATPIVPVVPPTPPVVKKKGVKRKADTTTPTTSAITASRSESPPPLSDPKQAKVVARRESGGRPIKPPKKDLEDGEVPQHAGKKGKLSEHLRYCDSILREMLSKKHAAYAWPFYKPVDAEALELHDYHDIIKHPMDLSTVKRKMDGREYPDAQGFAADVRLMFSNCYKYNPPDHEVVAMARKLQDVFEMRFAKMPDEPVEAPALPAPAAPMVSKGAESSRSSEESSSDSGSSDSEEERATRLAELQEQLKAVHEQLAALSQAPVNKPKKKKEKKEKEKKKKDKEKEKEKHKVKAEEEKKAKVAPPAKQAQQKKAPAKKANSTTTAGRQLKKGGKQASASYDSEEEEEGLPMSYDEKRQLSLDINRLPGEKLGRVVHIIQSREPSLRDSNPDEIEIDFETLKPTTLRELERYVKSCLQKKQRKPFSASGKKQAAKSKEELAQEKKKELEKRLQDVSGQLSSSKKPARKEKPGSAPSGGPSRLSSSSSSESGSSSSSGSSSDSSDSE
Protein cereblon/Bromodomain-containing protein 3/Cullin-4A (Homo sapiens), sequence (Q96SW2 whole entry, looked up): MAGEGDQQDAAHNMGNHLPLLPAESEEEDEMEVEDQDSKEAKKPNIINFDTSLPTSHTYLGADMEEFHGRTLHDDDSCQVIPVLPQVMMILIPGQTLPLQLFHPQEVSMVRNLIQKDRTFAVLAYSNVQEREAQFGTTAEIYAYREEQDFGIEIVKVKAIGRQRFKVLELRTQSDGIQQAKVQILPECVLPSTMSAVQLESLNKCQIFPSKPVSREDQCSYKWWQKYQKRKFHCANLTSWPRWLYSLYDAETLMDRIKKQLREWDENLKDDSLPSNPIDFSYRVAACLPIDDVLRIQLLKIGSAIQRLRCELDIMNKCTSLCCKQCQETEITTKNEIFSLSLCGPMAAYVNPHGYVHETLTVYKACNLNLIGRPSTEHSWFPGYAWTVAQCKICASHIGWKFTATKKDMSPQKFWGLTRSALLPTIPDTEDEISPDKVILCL
Procedure, shortened: (§2)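 RS4;11 cells were pre-treated for 2 h with DMSO, lenalidomide (10 μM), MLN4924 (1 μM) or MG-132 (20 μM). The degrader was then added at 0.5 nM for 3 h. Lysates were immunoblotted for BRD2, BRD3 and BRD4, with GAPDH as loading control.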

[3] = target: Protein cereblon/Bromodomain-containing protein 2/Cullin-4A (Homo sapiens) (UniProt P25440+Q96SW2+Q13619); experiment: Protac activity at cereblon/cullin 4A/BRD2 in human RS4:11 cells assessed as BRD2 degradation at 0.5 nM after 3 hrs in presence of lenalidomide by Western blot analysis; assay type: cell-based; procedure, shortened: as §2
Protein cereblon/Bromodomain-containing protein 2/Cullin-4A (Homo sapiens), sequence (P25440 whole entry, looked up): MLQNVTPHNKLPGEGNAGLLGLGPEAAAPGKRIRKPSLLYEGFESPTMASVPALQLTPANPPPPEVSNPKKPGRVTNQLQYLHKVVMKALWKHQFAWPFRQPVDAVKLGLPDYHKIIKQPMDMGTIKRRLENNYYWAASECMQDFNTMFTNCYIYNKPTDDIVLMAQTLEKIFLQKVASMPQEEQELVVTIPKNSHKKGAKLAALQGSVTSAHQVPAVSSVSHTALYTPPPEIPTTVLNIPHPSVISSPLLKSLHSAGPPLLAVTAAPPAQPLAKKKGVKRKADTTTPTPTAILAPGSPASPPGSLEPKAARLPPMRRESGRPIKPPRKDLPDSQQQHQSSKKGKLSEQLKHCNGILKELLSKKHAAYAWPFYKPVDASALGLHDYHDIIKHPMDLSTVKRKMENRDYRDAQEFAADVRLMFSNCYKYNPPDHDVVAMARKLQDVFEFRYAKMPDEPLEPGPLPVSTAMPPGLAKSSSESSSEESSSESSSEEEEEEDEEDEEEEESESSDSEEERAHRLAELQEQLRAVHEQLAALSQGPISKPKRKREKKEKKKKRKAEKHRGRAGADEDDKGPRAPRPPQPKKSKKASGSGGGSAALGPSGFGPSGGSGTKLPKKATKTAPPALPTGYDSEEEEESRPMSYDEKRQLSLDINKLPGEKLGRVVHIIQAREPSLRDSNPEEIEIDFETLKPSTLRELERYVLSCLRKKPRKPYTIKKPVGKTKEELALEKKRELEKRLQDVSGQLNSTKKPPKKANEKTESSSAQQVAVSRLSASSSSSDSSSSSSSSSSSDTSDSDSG
Protein cereblon/Bromodomain-containing protein 2/Cullin-4A (Homo sapiens), sequence (Q13619 whole entry, looked up): as the sequence (Q13619 whole entry, looked up) above
Protein cereblon/Bromodomain-containing protein 2/Cullin-4A (Homo sapiens), sequence (Q96SW2 whole entry, looked up): as the sequence (Q96SW2 whole entry, looked up) above

MV4-11 [4] = experiment: Induction apoptosis in human MV4-11 cells assessed as caspase-3 activation at 0.3 nM after 24 hrs by Western blot analysis; assay type: functional, cell-based; procedure, shortened: as §1
MV4-11 [5] = experiment: Growth inhibition of human MV4-11 cells after 96 hrs by CCK8 assay; assay type: functional, cell-based; conditions: MV4-11, 96 h

Drug uptake [1]: Bld
Activity [2]: inactive
Activity [3]: inactive
IC50 (MV4-11 [5]): 8.3 pM
SMILES: Cc1nnc2n1Cc1sc(C#Cc3cnn(CCCC#Cc4cccc5c4CN(C4CCC(=O)NC4=O)C5=O)c3)c(Cc3ccccc3)c1OC2 (stereo unspecified)
Activity (RS4-11): inactive
Activity (MV4-11 [4]): Active
